This is an account of results in ChEMBL document CHEMBL5252535, “Design of nucleotide-mimetic and non-nucleotide inhibitors of the translation initiation factor eIF4E: Synthesis, structural and functional characterisation” (Eur J Med Chem, 2016).

Assay [1] has as its system HeLa. The experiment in a line: Inhibition of protein synthesis in methionine-starved human HeLa cells incubated for 24 hrs by scintillation counting based 35S-Met incorporation assay. The format is functional, cell-based. The method in brief: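 HeLa cells seeded at 6 × 10^4 per well, grown 24 h to 70% confluency, treated 24 h; Met-starved 30 min in Met-free DMEM with fresh compound, then pulsed 30 min with 35S-Met. Cells washed, lysed, protein TCA-precipitated and scintillation counted; puromycin positive control; three independent occasions; IC50 derived.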

The subject of a further assay is MCF7. The experiment in a line: Inhibition of protein synthesis in methionine-starved human MCF7 cells incubated for 24 hrs by scintillation counting based 35S-Met incorporation assay. In kind it is functional, cell-based.
The subject of assay [2] is Reticulocyte. Put plainly: Inhibition of cap dependent translation of renilla luciferase mRNA in pRHCVF RNA primed rabbit reticulocyte lysate at 100 uM incubated for 90 mins by […]. In kind it is functional, subcellular. To be noted: Oryctolagus cuniculus. Summed up: (§1)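 Rabbit reticulocyte lysate primed with 20 ng capped pRHCVF RNA (20 μL), 30 °C for 90 min, then on ice. Renilla (cap-dependent) and firefly (HCV IRES) luciferase read; final DMSO ≤1%; inhibition relative to 1% DMSO control set at 100%; m7GTP positive control. Three independent experiments, Student's t-test, S.D.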

Assay [3] deals with T1, Eukaryotic translation initiation factor 4E (Homo sapiens, UniProt P06730). Put plainly: Inhibition of m7GDP fluorescent probe binding to recombinant eIF4E (unknown origin) assessed as dissociation constant by fluorescence polarization assay.
The target of assay [4] is T1, Eukaryotic translation initiation factor 4E. Put plainly: Inhibition of P32-[alpha-GTP] cap radiolabelled RNA binding to recombinant eIF4E (unknown origin) assessed as decrease in cross linked RNA-eIF4E complex formation preincubated with UV radiation for 30 mins followed by RNase addition and measured after 30 mins by SDS-PAGE based autoradiographic analysis.
The test system of assay [5] is Reticulocyte. Put plainly: Inhibition of HCV-IRES mediated cap-independent translation of firefly luciferase mRNA in rabbit reticulocyte lysate at 100 uM incubated for 90 mins by […]. The format is functional, subcellular. To be noted: Oryctolagus cuniculus. The method in brief:
as §1

Assay [6] has as its system Reticulocyte. The experiment in a line: Inhibition of cap dependent translation of renilla luciferase mRNA in pRHCVF RNA primed rabbit reticulocyte lysate at 25 to 100 uM incubated for 90 mins by […]. The format is functional, subcellular. To be noted: Oryctolagus cuniculus, dose 25-100 µM. Summed up:
as §1

In assay [7] the test system is Reticulocyte. The experiment in a line: Inhibition of HCV-IRES mediated cap-independent translation of firefly luciferase mRNA in rabbit reticulocyte lysate at 25 to 100 uM incubated for 90 mins by […]. The format is functional, subcellular. The following applies: Oryctolagus cuniculus, dose 25-100 µM. Summed up:
as §1

Assay [8] deals with HeLa. The experiment in a line: Downregulation of cMyc protein level in human HeLa cells at 50 to 100 uM incubated for 2 hrs by Western blot analysis. The format is functional, cell-based. To be noted: dose 50-100 µM. Summed up: (§2)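 HeLa cells treated 2 h; lysates probed by western blotting for c-myc and cyclin D1, actin as loading control.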
The test system of assay [9] is HeLa. Put plainly: Downregulation of cyclin D1 protein level in human HeLa cells at 50 to 100 uM incubated for 2 hrs by Western blot analysis. In kind it is functional, cell-based. The following applies: dose 50-100 µM. Summed up:
as §2
In general terms: A western blot detects proteins with antibodies after separation by electrophoresis.

For assay [10], the system named is HeLa. Put plainly: Inhibition of cap dependent translation in human HeLa cells assessed as decrease in amount of RNA incorporated in polysomes at 25 uM incubated for 2 hrs by UV absorbance recording based assay. The format is functional, cell-based. The method in brief:
(§3)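 HeLa cells seeded in 15-cm dishes, grown 24 h to 70% confluency, treated 2 h; cycloheximide (0.1 mg/mL) added, cells harvested on ice and lysed (300 mM NaCl, 15 mM MgCl2, 15 mM Tris pH 7.5, heparin, cycloheximide, 0.1% Triton X-100). Lysates run on 10–60% sucrose gradients, 38,000 rpm 2 h; 1 mL fractions with continuous UV absorbance; polysome vs subpolysome areas compared; puromycin positive control.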

Assay [11] deals with HeLa. Put plainly: Inhibition of cap dependent translation in human HeLa cells assessed as increase in sub-polysomal material at 50 to 100 uM incubated for 2 hrs by UV absorbance recording based assay. The following applies: dose 50-100 µM. In kind it is functional, cell-based. Summed up: as §3

The source made the active and inactive calls. The calls are words filed in the database; no cut-off is given here.

T1 sequence (P06730 whole entry): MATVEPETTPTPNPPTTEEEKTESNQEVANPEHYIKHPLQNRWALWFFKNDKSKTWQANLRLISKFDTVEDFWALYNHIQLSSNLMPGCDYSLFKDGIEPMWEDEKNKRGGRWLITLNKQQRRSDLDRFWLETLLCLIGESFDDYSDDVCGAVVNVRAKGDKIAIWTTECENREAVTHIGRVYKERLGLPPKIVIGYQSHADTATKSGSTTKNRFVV

Consider `C[n+]1cn([C@@H]2O[C@H](COP(=O)(O)OP(=O)(O)OP(=O)(O)O)[C@@H](O)[C@H]2O)c2nc(N)[nH]c(=O)c21`, for which the inhibition entry in the assay on HeLa [1] and with MCF7 was “inactive” each time.

In the case of `Nc1nc2c(c(=O)[nH]1)[n+](Cc1ccccc1)cn2[C@@H]1O[C@H](CNS(=O)(=O)C(F)(F)F)[C@@H](O)[C@H]1O`, in the assay on Reticulocyte [2], the inhibition result was “Active”. The Kd – broadly, the free concentration of one partner at which half of the binding sites on the other are occupied at equilibrium, for simple one-to-one binding – in assay [3] stood at 56.5 µM. The IC50 (commonly the concentration needed to halve the response being measured) in assay [4] worked out at 12.6 µM. In addition, the inhibition result in the assay on HeLa [1], in the assay on MCF7 and with Reticulocyte [5] was “inactive” throughout.

Consider `CC(C)CNC(=S)N(Cc1ccccc1)Cc1cc2cc3c(cc2[nH]c1=O)OCO3`, for which the Kd in assay [3] is 57.8 µM. Also, the inhibition result in the assay with Reticulocyte [6], in the assay on HeLa [10] and with HeLa [11] was “Active” in each case. Moreover, in the assay with Reticulocyte [7], the inhibition entry was “inactive”. In addition, the result in the assay with HeLa [8] and with HeLa [9] was Active.

On to `C[n+]1cn([C@@H]2O[C@H](CNS(=O)(=O)c3ccc(C(=O)O)cc3)[C@@H](O)[C@H]2O)c2nc(N)[nH]c(=O)c21`, for which the inhibition result in the assay on Reticulocyte [2] is “Active”. Moreover, the inhibition result with HeLa [1], with MCF7 and in the assay on Reticulocyte [5] was “inactive” in each case.

Turning to `C[n+]1cn([C@@H]2O[C@H](COP(=O)(O)O)[C@@H](O)[C@H]2O)c2nc(N)[nH]c(=O)c21`, the inhibition result in the assay on HeLa [1] and with MCF7 was “inactive” throughout.
